ChEMBL document CHEMBL4325910, “Design and synthesis of rosiglitazone-ferulic acid-nitric oxide donor trihybrids for improving glucose tolerance” (Eur J Med Chem, 2019)
The source made the active and inactive calls. No cut-off for these calls is given here.

Experiments:
3T3-L1 [1] = assay: Inhibition of ROS production in TNF-alpha-induced insulin resistant mouse 3T3L1 cells at 10 uM after 48 hrs by DCFH-DA dye-based fluorescence assay; format: functional, cell-based
Platelet [2] = assay: Antiplatelet activity in platelet rich plasma (unknown origin) assessed as inhibition of ADP-induced platelet aggregation at 16 mM relative to control; format: functional
[3] = Toxicity in spontaneous db/db BKS.Cg-Dock7m +/+ Leprdb/J mouse assessed as reduction in serum hematocrit value at 27 umol/kg, po administered as daily dose via gavage treated for 18 days; format: organism-based; details: in vivo, 432 h
Platelet [4] = assay: Antiplatelet activity in platelet rich plasma (unknown origin) assessed as inhibition of arachidonic acid-induced platelet aggregation at 16 mM relative to control; format: functional
[5] = Metabolic stability in Sprague-Dawley rat plasma after 0.5 hrs by HPLC analysis; format: ADME, cell-free
In short: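 Compound (100 μM final; 100 mM DMSO stock diluted 1:1000) was incubated in triplicate in SD rat plasma at 37 °C with shaking for 0–24 h. Acetonitrile (3 volumes) was added, samples centrifuged and supernatants run on HPLC. Gradient was ammonium acetate pH 3.5/acetonitrile, 1.0 mL/min, detection at 254 nm.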

[6] = Metabolic stability in simulated gastric fluid at pH 1.5 measured after 2 hrs by HPLC analysis; format: ADME; details: read-out: Stability
In short: (§1)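 Gastric fluid was 1% pepsin in water, pH 1.5. Intestinal fluid was 1% trypsin with 0.68% KH2PO4, pH 6.8. Compound (100 mM DMSO stock) was diluted 1:1000 into each, in triplicate. Incubation was at 37 °C for 0, 2, 4, 6, 16 or 24 h. Acetonitrile (3 volumes) stopped it, then HPLC at 254 nm.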

Platelet [7] = assay: Antiplatelet activity in platelet rich plasma (unknown origin) assessed as inhibition of arachidonic acid-induced platelet aggregation at 0.2 mM relative to control; format: functional
[8] = Metabolic stability in simulated intestinal fluid at pH 6.8 measured after 24 hrs by HPLC analysis; format: ADME; details: read-out: Stability; in short: as §1
Mus musculus = assay: Antidiabetic activity in spontaneous db/db BKS.Cg-Dock7m +/+ Leprdb/J mouse assessed as decrease in blood glucose AUC at 10 to 20 mg/kg, po administered as daily dose via gavage for 18 days measured on day 12 up to 120 mins post glucose challenge by oral glucose tolerance test; format: functional, organism-based
In short: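 Male db/db mice (BKS.Cg-Dock7m +/+ Leprdb/J), 6 weeks old on purchase, randomized, n=8 per group. Dosed by gavage in 0.5% CMC-Na daily for 18 consecutive days. Vehicle-dosed db/db and C57BL/6 mice served as model and control. Fasting glucose was read by glucometer every three days. On day 12, after an overnight fast, 2 g/kg glucose was given orally. Blood glucose was read at 0–120 min and AUC calculated. Mean ± SEM.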

[9] = Metabolic stability in human liver microsomes after 2 hrs in presence of NADPH by HPLC analysis; format: ADME, Microsome; details: read-out: Stability
In short: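 Compound (100 mM DMSO stock) was added in triplicate to 0.1 M phosphate buffer pH 7.4 with 3.3 mM MgCl2 and human liver microsomes, then preincubated 5 min at 37 °C. NADPH (1.3 mM stock) was added and incubation continued 0, 0.5, 1, 2 or 6 h. Acetonitrile quench, then HPLC at 254 nm.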

[10] = Metabolic stability in simulated intestinal fluid at pH 6.8 measured after 4 hrs by HPLC analysis; format: ADME; details: read-out: Stability; in short: as §1
Platelet [11] = assay: Antiplatelet activity in platelet rich plasma (unknown origin) assessed as inhibition of ADP-induced platelet aggregation at 3.2 mM relative to control; format: functional
3T3-L1 [12] = assay: Inhibition of ROS production in TNF-alpha-induced insulin resistant mouse 3T3L1 cells at 3 to 10 uM after 48 hrs by DCFH-DA dye-based fluorescence assay; format: functional, cell-based

Compound | inhibition (3T3-L1 [1]) | inhibition at 16000 µM (Platelet [2]) [%] | Activity [3] | inhibition at 16000 µM (Platelet [4]) [%] | Stability [5] [%] | remaining at 2 h [6] [%] | inhibition at 200 µM (Platelet [7]) [%] | remaining at 24 h [8] [%] | Activity (Mus musculus) | remaining at 2 h [9] [%] | remaining at 4 h [10] [%] | inhibition at 3200 µM (Platelet [11]) [%] | inhibition (3T3-L1 [12])
CN(CCOc1ccc(CC2SC(=O)NC2=O)cc1)c1ccccn1 (stereo not drawn) [ROSIGLITAZONE] | Active | 68.9 | Toxic | 67.2 | 20 |  |  |  |  |  |  |  | 
CCN(CC)/[N+]([O-])=N/OCOC(=O)/C=C/c1ccc(OC(=O)OCN2C(=O)SC(Cc3ccc(OCCN(C)c4ccccn4)cc3)C2=O)c(OC)c1 (stereo not drawn) |  |  |  |  |  | 99.8 | 30.2 | 75.5 | Active | 85.3 | 96.9 | 57.3 | Active
